Measured values: PubChem BioAssay AID704 (The Scripps Research Institute Molecular Screening Center, 2007)
Among all 97,000 compounds or so, about 770 (0.79%) were called active.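 The calls were made as follows: active = inhibition above the screen-wide mean plus 3 SD (cut at about 35% in these data); inactive = the rest.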 Many of the other results were omitted from the sample, so actives are more common in it than they were.

These compounds were tested against Protein Rev (Human immunodeficiency virus type 1 group M subtype B (isolate WMJ22)) (UniProt P05866) (assay: disruptors of Rev peptide-RRE RNA complex – biochemical, FRET, protein-RNA interaction, primary screen (AID 704)). Conditions: Rev peptide-RRE RNA binding, at 8 µM, hits give high values.
In short: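 Test system – labelled RRE RNA duplex and labelled Rev peptide · Reagent – labelled Rev peptide · Doses – one concentration, 8 µM nominal · Incubation – 5 + 15 min at 25 °C · Signal – FRET fluorescence readout · Read-out basis – % inhibition of FRET ratio versus controls · Control set – DMSO wells as 0% and neomycin B wells as 100% inhibition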

Chain of Protein Rev (Human immunodeficiency virus type 1 group M subtype B (isolate WMJ22)) (P05866 whole entry, looked up): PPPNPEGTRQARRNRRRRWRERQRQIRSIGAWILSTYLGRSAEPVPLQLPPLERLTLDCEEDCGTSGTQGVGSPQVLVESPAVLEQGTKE

inhibition, active:
CCCn1c(O)c(CN2CCCC(C)C2)c(C)c(C#N)c1=O (stereo not given) 42.6%
CCCCCCc1cc2cc(-c3nnc(-c4cccc(OC)c4)o3)c(=O)oc2cc1O 126% [fluorescence artefact?]
O=C(C1=C(O)C(=O)N(c2ncccn2)C1c1cccs1)c1ccco1 (stereo not given) 46.5%
CN(C)c1ccc(/C=C2\NC(=S)N(Cc3ccccc3)C2=O)cc1 136% [fluorescence artefact?]
Brc1ccc(C2=CC(c3ccco3)n3ncnc3N2)cc1 (stereo not given) 124% [fluorescence artefact?]
CCOC(=O)c1[nH]c2ccccc2c1N=C(C)N(CC)CC 65%

inhibition, inactive:
COc1ccc(C(=O)N2CC3(C)CC2CC(C)(C)C3)cc1OC (stereo not given) 1.95%
COc1cccc(C(=O)c2cc3ccc(O)cc3oc2=O)c1 2.17%
C=CCNc1cnn(-c2ccc(C)cc2)c(=O)c1Cl -1.57%
COC(=O)C(C)n1cnc2c(nnn2-c2cccc(Cl)c2)c1=O (stereo not given) 3.58%
Cc1noc(C)c1C(=O)OCC(=O)/C=C1\N(C)c2ccccc2C1(C)C 2.24%
COc1ccc(N(CC(=O)NC2CCCCC2)S(=O)(=O)c2c(C)[nH]c(=O)[nH]c2=O)cc1 -2.97%
Cc1nn(C)c(Oc2ccccc2)c1[N+](=O)[O-] 4.97%
CSc1nc(N(C)NC(=O)c2cccc(C)c2)c2ccccc2n1 3.84%
CCOC(=O)c1ccccc1NS(=O)(=O)c1ccc(OC)cc1 17.8%
OC(COc1ccc2c(c1)CCC2)CN1CCN(c2cccc(Cl)c2)CC1 (stereo not given) 13.2%
Cc1ccc(-n2c(CNc3ccc(F)cc3)nnc2SCC(=O)N2CCOCC2)cc1 5.16%
COC(=O)/C(NC(C)=O)=C(\C)c1ccc(Cl)cc1 1.2%
CC1=CC(C)(C)Nc2ccc(OC(=O)C(Cc3ccccc3)N3C(=O)C4CCCCC4C3=O)cc21 (stereo not given) -0.51%
CCNCCC(=O)N1c2ccccc2Sc2ccc(NC(=O)OCC)cc21 -4.36%
CN1/C(=C\C(=O)c2oc3ccccc3c2N)C(C)(C)c2ccccc21 6.51%
CCCCCCNC(=O)CSc1nccn1Cc1ccccc1 1.79%
CCCC(=O)n1nc(-c2ccccc2)nc1N 0.74%
Cc1ccccc1N/N=C/c1ccc(N2CCOCC2)cc1 6.17%
CCc1nnc(NC(=O)c2nc3nccc(C)n3n2)s1 12.3%
CN1OC(COC(=O)c2ccc(Cl)cc2)CC1c1ccccc1 (stereo not given) 7.44%
N#C/C(=C(/O)COc1cccc2ccccc12)c1nc2ccccc2[nH]1 8.41%
CCOC(=O)CSc1ncc(-c2cccc(Cl)c2)cn1 8.5%
Cc1ccccc1NC(=O)c1ccccc1 3.87%
COCc1cc(C)nc2sc(C(=O)NC3CCCCC3)c(N)c12 12.8%
CCOc1ccc(C(O)Cc2nc3ccccc3n2C)cc1 (stereo not given) -0.15%
Cc1cccc(N(C(=O)c2ccc(CN3CCOCC3)o2)C(C(=O)NC2CCCCC2)c2ccc(F)cc2)c1 (stereo not given) 0.55%
COc1ccc(-n2nc(C(=O)NCC(=O)Nc3cccc(C)n3)c3ccccc3c2=O)cc1 6.83%
Cc1cc(N2CCN(S(=O)(=O)c3ccc(C)c(C)c3)CC2)c2ccccc2n1 16.5%
COc1ccc(-c2nn(C)c(=O)c3ccccc23)cc1NC(=O)COc1ccccc1 0.74%
Cc1ccc(Cc2cnc(NC(=O)/C(C#N)=C/c3ccc(-c4cccc([N+](=O)[O-])c4)o3)s2)cc1 5.73%
Cc1nn(CCOc2ccccc2)c(=O)n1-c1ccccc1F 5.48%
O=C(COc1ccc(/C=N/NS(=O)(=O)c2ccccc2)cc1)NCCc1ccccc1 6.41%
COc1ccc(CNC(=O)C2CCC(CNc3c(N4CCOCC4)c(=O)c3=O)CC2)cc1 (stereo not given) -0.22%
COc1cccc(C(=O)Nc2ccc(N3CCCC3)cc2)c1 9.26%
CCN(CC)c1ccc2cc(C(=O)O)c(=O)oc2c1 11%
Cn1nc(C(F)(F)F)c(C(=O)Nc2cccc(C(F)(F)F)c2)c1SCc1ccc(Cl)cc1 9.7%
CCOC(=O)c1c(C)oc2cc(Br)c(OCC(N)=O)cc12 -5.76%
CCCCNC(=O)OC(C)CNC(=O)OC (stereo not given) -1.24%
O=C(Nc1ccc(-n2ccnc2P(=O)(O)c2ccccc2)cc1)c1ccccc1Br -0.76%
O=C(Nc1ccccc1-c1nnn(CC(=O)N2CCCc3ccccc32)n1)c1cccc(Cl)c1 13.6%
O=c1c2ccccc2nc2n1C(CSc1ccc(Cl)cc1)CN2 (stereo not given) 6.92%
CCOCC(=O)Nc1sc2c(c1C(=O)OCC)CCCC2 10.1%
N#CCSc1nc2c(c(=O)n1Cc1ccccc1)C1(CCCC1)Cc1ccccc1-2 23.3%
CC(C)c1ccc(C(=O)NCCCc2ccccc2)cc1 16.8%
O=C(NCCOc1ccccc1)c1ccccc1 7.52%
COc1cc(C(=O)NC(=S)NCc2ccco2)cc(OC)c1OC -0.1%
CC(C)(C)n1nnnc1C(c1ccc(Cl)cc1)N1CCSCC1 (stereo not given) 3.16%
CCOc1ccc2c(c1)C(c1ccc(C)cc1)=NNC(c1ccc(C)cc1)=N2 -0.68%
CC(C)CCNC(=O)Cn1c(=O)oc2cc(S(=O)(=O)N3CC(C)CC(C)C3)ccc21 (stereo not given) 4.77%
CC(C)OCCCNc1nc2c(c(=O)n(Cc3ccccc3F)c(=O)n2C)n1C 8.58%
COc1cccc2c1OCC(C(=O)NCc1ccc(Cl)cc1Cl)=C2 10.5%
CCCCCCn1c(CN2CCCC(C)C2)nc2c1c(=O)n(C)c(=O)n2C (stereo not given) 7.64%
Cc1ccc(-n2c(C)cc(/C=C(\C#N)C(=O)NCC3CCCO3)c2C)cc1 (stereo not given) -6.05%
COC(=O)C1=C(C)N=C2SC(C)C(=O)N2C1/C=C/c1ccccc1 (stereo not given) 4.63%
